Measured values taken from PubChem BioAssay.
Inconclusive results are not listed.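 How the source made its calls, unless noted: active means RAM network inhibition above 8.4% in each of two replicates, 3 SD over the compound average; inconclusive means above 8.4% inhibition in only one replicate; inactive means 8.4% inhibition or less in each replicate.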

Columns and labels:
[1] = OD615 S. cerevisiae growth inhibition, permissive medium, pilot counter-assay, permissive growth control for S. cerevisiae lifespan shortening project (AID 705;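 active means growth inhibition above 25% in both replicates, a cutoff set 3 SD above the mean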); conditions: OD615, 24 h, at 10 µM, active compounds read high
Summary of the method: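 assay system = Saccharomyces cerevisiae strain carrying genetically modified DeaD replicative-lifespan system | technique = absorbance (optical density) at 615 nm | buffer or medium = permissive raffinose/galactose medium | timing = cells pre-grown 4 h, then 24 h compound exposure, 30 °C humidified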

[2] = Restrictive medium S. cerevisiae growth inhibition, OD615, pilot screen of yeast lifespan reduction project, restrictive growth control (AID 706;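 active means growth inhibition above a set limit, 3 SD over mean compound inhibition, in both replicates, cut at about 43% in these data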;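 further: modified DeaD lifespan yeast strain shifted to restrictive glucose medium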); conditions: OD615, 48 h, at 10 µM, active compounds read high
Summary of the method: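 System: modified S. cerevisiae. Buffer or medium: CSMM-D glucose medium. Incubation: 4 h pre-growth plus 48 h compound exposure, 30 °C. Detection: absorbance (optical density) measured at 615 nm.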

[3] = viability gain of MRP-1-high H69AR cells under doxorubicin, pilot screen, MRP-1 activator project, CellTiter-Glo, duplicate (AID 807;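 active means viability increase at or above a cutoff of the median across tested compounds plus 3 SD, cut at about 8.5% in these data, passing the limit was not always enough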;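 further: compound pretreatment 18-22 h then 72 h combined with doxorubicin; 0% = doxorubicin alone and 100% = vehicle without doxorubicin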); conditions: H69AR viability with doxorubicin, CellTiter-Glo luminescence; at 10 µM; active compounds read high
[4] = growth suppression of beta-catenin knockout HCT116, pilot screen, human colon tumor cells (AID 823;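 active means cell viability at or below a set limit in both duplicate runs, the limit being the all-compound median minus 4 SD, cut at about 23% in these data, passing the limit was not always enough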;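 further: 0% = wells killed by 20 µM Hyamine and 100% = untreated DMSO cell wells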); conditions: CellTiter-Glo, 60 h, at 10 µM, active compounds read low
[5] = growth suppression of PTEN-deleted HCT116, pilot screen, cell-based, HCT116 clonal line, CellTiter-Glo (AID 824;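 active means viability at or below 27.92% in each of two runs, the all-compound median minus 4 SD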;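 further: 0% = 20 µM Hyamine control and 100% = vehicle cell control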); conditions: 60 h, at 10 µM, active compounds read low
[6] = inhibitors of the yeast RAM network, pilot screen, dse1pr::URA3 reporter, 5-FOA selection (AID 869;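 active means inhibition over a set limit, the all-compound mean plus 3 SD, in both replicate runs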;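 further: 0% = DMSO wells with no growth and 100% = 10 µM 1-NA-PP1 with full growth; RAM network block rescues cells from 5-FOA so hits raise OD615 growth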); conditions: S. cerevisiae dse1pr::URA3 5-FOA growth, OD615, 2 d; at 10 µM; active compounds read high; strain carries analog-sensitive mutant Cbk1 kinase
[7] = RAM signaling pathway blockade in yeast – S. cerevisiae, Pdr1DBD-CYC8 efflux-inhibited sensitized strain, primary screen (AID 1298);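 further: 0% = DMSO untreated cells without growth and 100% = 10 µM 1-NA-PP1 full growth; higher means more yeast growth rescued from 5-FOA killing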; conditions: S. cerevisiae cbk1-as DSE1-URA3 strain, 5-FOA growth OD615, 2 d; at 50 µM; active compounds read high

Oc1ccc(-c2nc3cnccn3c2Nc2ccc3c(c2)OCCO3)cc1
inactive: growth inhibition [1] 2% | growth inhibition [2] 6.18% | viability increase [3] -6.18% | viability [4] 83.7% | viability [5] 83.8% | inhibition [6] 1.58% | RAM network inhibition [7] 7.64%

CCC(C#CCN1CCCCC1)(CC)OCCC#N
inactive: growth inhibition [1] -4.58% | growth inhibition [2] -9.71% | viability increase [3] -1.94% | viability [4] 102% | viability [5] 97.6% | inhibition [6] 0.79% | RAM network inhibition [7] 4.07%

O=C1CCCCCN1CP(=O)(O)CCc1ccccc1
inactive: growth inhibition [1] -5.01% | growth inhibition [2] -0.455% | viability increase [3] -0.2% | viability [4] 100% | viability [5] 104% | inhibition [6] 1.19% | RAM network inhibition [7] 0.42%

Cc1cccc(N2CCN(C(c3cccs3)c3nnnn3C(C)(C)C)CC2)c1C (configuration not stated)
inactive: growth inhibition [1] -10.2% | growth inhibition [2] -9.96% | viability increase [3] -0.98% | viability [4] 55.5% | viability [5] 56.7% | inhibition [6] 0.97% | RAM network inhibition [7] 5.15%

O=C(O)c1ccc(F)c(S(=O)(=O)Nc2ccccc2)c1
inactive: growth inhibition [1] -3.28% | growth inhibition [2] -2.19% | viability increase [3] 1.08% | viability [4] 96.2% | viability [5] 101% | inhibition [6] -0.93% | RAM network inhibition [7] -0.06%

Cc1cc(Cl)ccc1NC(=O)CSc1nnc(-c2ccncc2)n1Cc1ccco1
inactive: growth inhibition [1] 5.41% | growth inhibition [2] 25% | viability increase [3] 0.37% | viability [4] 92.5% | viability [5] 93.9% | inhibition [6] 1% | RAM network inhibition [7] 3.58%

CCOC(=O)N1CCN(C(=O)CS(=O)Cc2nc(-c3cccc(C)c3)oc2C)CC1 (configuration not stated)
inactive: growth inhibition [1] -10.5% | growth inhibition [2] -16.8% | viability increase [3] -1.34% | viability [4] 104% | viability [5] 100% | inhibition [6] 1.69% | RAM network inhibition [7] 1.11%

CC1CCCCN1CCNC(=O)c1cnn2ccccc12 (configuration not stated)
inactive: growth inhibition [1] -12.7% | growth inhibition [2] -9.32% | viability increase [3] -1.7% | viability [4] 101% | viability [5] 91.6% | inhibition [6] 2.58% | RAM network inhibition [7] 0.01%

CCc1cc(Br)ccc1N1C(=O)C2CC=CCC2C1=O (configuration not stated)
inactive: growth inhibition [1] -6.14% | growth inhibition [2] -7.71% | viability increase [3] 0.19% | viability [4] 86.5% | viability [5] 94.9% | inhibition [6] 1.2% | RAM network inhibition [7] 0.4%

Cc1ccccc1-c1noc(-c2cccs2)n1
inactive: growth inhibition [1] 8.34% | growth inhibition [2] 6.79% | viability increase [3] -4.68% | viability [4] 94% | viability [5] 90.4% | inhibition [6] 2.11% | RAM network inhibition [7] 6%

Cc1ccc2oc3c(c(=O)c2c1)C(c1cccs1)N(CCCN(C)C)C3=O (configuration not stated)
inactive: growth inhibition [1] 2.01% | growth inhibition [2] 4.98% | viability increase [3] -2.74% | viability [4] 97.2% | viability [5] 97.8% | inhibition [6] 1.28% | RAM network inhibition [7] -1.13%

COc1ccccc1OCCNC(=O)c1ccc(S(=O)(=O)N(C)C)cc1
inactive: growth inhibition [1] -3.92% | growth inhibition [2] 3.39% | viability increase [3] -1.91% | viability [4] 100% | viability [5] 91.9% | inhibition [6] -0.715% | RAM network inhibition [7] 2.71%

COc1ccc(CCNC(=O)c2cnccn2)cc1
inactive: growth inhibition [1] -10.1% | growth inhibition [2] -2.55% | viability increase [3] 0.3% | viability [4] 102% | viability [5] 87.2% | inhibition [6] 3.53% | RAM network inhibition [7] 2.5%

NC(=O)CSc1nnc(Cn2c(=O)sc3ccccc32)n1-c1ccccc1
inactive: growth inhibition [1] -6.81% | growth inhibition [2] -0.84% | viability increase [3] -0.83% | viability [4] 98.5% | viability [5] 96.8% | inhibition [6] 2.02% | RAM network inhibition [7] 2.47%

Cc1nccn1-c1c2c(c(C#N)c3nc4ccccc4n13)CCC2
inactive: growth inhibition [1] -8.38% | growth inhibition [2] -2.89% | viability increase [3] -2.34% | viability [4] 97.3% | viability [5] 93.1% | inhibition [6] 2.08% | RAM network inhibition [7] 2.4%

CCOc1ccc(NC(=O)CSc2nnc(Cn3c(=O)sc4ccccc43)n2C)cc1
inactive: growth inhibition [1] -5.25% | growth inhibition [2] -0.055% | viability increase [3] -2.49% | viability [4] 98% | viability [5] 103% | inhibition [6] 0.83% | RAM network inhibition [7] 7.78%

COCCN1C(=O)c2oc3ccccc3c(=O)c2C1c1ccc(C(=O)OC)cc1 (configuration not stated)
inactive: growth inhibition [1] -1.7% | growth inhibition [2] 5.81% | viability increase [3] -1.14% | viability [4] 94.3% | viability [5] 89.1% | inhibition [6] 0.775% | RAM network inhibition [7] 2.37%

CCc1ccc(NC(=O)CSc2nnc(Cc3cccn3C)n2-c2ccc(F)cc2)cc1
inactive: growth inhibition [1] 4.25% | growth inhibition [2] 12.9% | viability increase [3] -5.81% | viability [4] 77.2% | viability [5] 68.9% | inhibition [6] 0.05% | RAM network inhibition [7] 7.15%

CCN(CC)CCCNC(=O)c1cc(-c2ccc(O)cc2)on1
inactive: growth inhibition [1] -14.6% | growth inhibition [2] 9.75% | viability increase [3] -3.12% | viability [4] 99.1% | viability [5] 96.1% | inhibition [6] 1.24% | RAM network inhibition [7] 1.77%

Cc1ccc(CNC(=O)CN(C)S(=O)(=O)c2cccc3cccnc23)cc1
inactive: growth inhibition [1] -2.75% | growth inhibition [2] 6.15% | viability increase [3] -1.21% | viability [4] 99.4% | viability [5] 92.9% | inhibition [6] 2.25% | RAM network inhibition [7] -1.33%

CCOC(=O)Cc1nnc(NC(=O)CSc2nncn2C)s1
inactive: growth inhibition [1] -1.1% | growth inhibition [2] 7.44% | viability increase [3] -0.06% | viability [4] 98.5% | viability [5] 94.5% | inhibition [6] 1.5% | RAM network inhibition [7] 2.87%

COC(=O)c1ccc2c(c1)N(Cc1cc(C)ccc1C)C(=O)c1ccccc1S2=O (configuration not stated)
inactive: growth inhibition [1] -0.815% | growth inhibition [2] -2.77% | viability increase [3] -2.53% | viability [4] 96.8% | viability [5] 91.9% | inhibition [6] 0.92% | RAM network inhibition [7] 3.53%

O=C(NCc1cccs1)c1cnc2sccn2c1=O
inactive: growth inhibition [1] -9.93% | growth inhibition [2] 18% | viability increase [3] 0.04% | viability [4] 99.3% | viability [5] 89.9% | inhibition [6] 1.6% | RAM network inhibition [7] 0.36%

O/N=C(/Cc1ccccn1)c1ccccc1
inactive: growth inhibition [1] -1.64% | growth inhibition [2] 7.06% | viability increase [3] -1.19% | viability [4] 101% | viability [5] 101% | inhibition [6] 1.97% | RAM network inhibition [7] 0.22%

CCOc1ccc(C(=O)Nc2c3c(nn2-c2ccc(C)cc2)CS(=O)C3)cc1OCC (configuration not stated)
inactive: growth inhibition [1] 2.17% | growth inhibition [2] -3.32% | viability increase [3] -1.84% | viability [4] 97.6% | viability [5] 104% | inhibition [6] 2.23% | RAM network inhibition [7] 8.77%

Nc1cc(-c2cccc(F)c2)nn1S(=O)(=O)c1cccc2nsnc12
inactive: growth inhibition [1] -5.94% | growth inhibition [2] -7.52% | viability increase [3] -2.16% | viability [4] 68.5% | viability [5] 65.7% | inhibition [6] 2.71% | RAM network inhibition [7] 0.98%

CCc1ccc(NC(=O)CN(c2ccc3c(c2)OCO3)S(=O)(=O)c2c(C)noc2C)cc1
inactive: growth inhibition [1] -16.8% | growth inhibition [2] -11.4% | viability increase [3] 0.12% | viability [4] 85.5% | viability [5] 80.5% | inhibition [6] 3.38% | RAM network inhibition [7] 9.54%

COc1cccc(C(c2sc3ncnn3c2O)N2CC(C)OC(C)C2)c1 (configuration not stated)
inactive: growth inhibition [1] 4.48% | growth inhibition [2] -2.31% | viability increase [3] 2.62% | viability [4] 99.1% | viability [5] 95.7% | inhibition [6] 1.34% | RAM network inhibition [7] 2.05%

O=C(COC(=O)C(O)c1ccccc1)c1ccc2c(c1)OCCO2 (configuration not stated)
inactive: growth inhibition [1] -4.38% | growth inhibition [2] -9.29% | viability increase [3] -0.39% | viability [4] 97.1% | viability [5] 106% | inhibition [6] 1.27% | RAM network inhibition [7] 4.89%

CCOc1ccccc1-c1nc(C(N)=O)c2[nH]c(=O)n(-c3ccc(F)cc3)c2n1
inactive: growth inhibition [1] -8.26% | growth inhibition [2] -0.005% | viability increase [3] -4.08% | viability [4] 90.2% | viability [5] 83.9% | inhibition [6] 0.93% | RAM network inhibition [7] -0.71%

N=c1c2c(n(Cc3ccc(F)cc3)c3c1CCC3)CCC2
inactive: growth inhibition [1] -12.2% | growth inhibition [2] -14.7% | viability increase [3] -0.55% | viability [4] 34.5% | viability [5] 38.9% | inhibition [6] 0.8% | RAM network inhibition [7] 0.77%

COc1ccc(Cl)cc1Nc1cc(C)nc2nc(C)nn12
inactive: growth inhibition [1] -5.01% | growth inhibition [2] -6.77% | viability increase [3] -3.12% | viability [4] 103% | viability [5] 94.8% | inhibition [6] -0.515% | RAM network inhibition [7] 3.45%

COc1ccc(N(CC(=O)NCc2ccccc2OC)S(=O)(=O)c2c(C)nn(C)c2C)cc1
inactive: growth inhibition [1] -12.2% | growth inhibition [2] -16.1% | viability increase [3] -3.37% | viability [4] 99.6% | viability [5] 95.6% | inhibition [6] 0.135% | RAM network inhibition [7] 2.29%

COc1ccc(NC(=O)c2cc3ccccn3n2)cc1
inactive: growth inhibition [1] -2.21% | growth inhibition [2] 0.42% | viability increase [3] -0.18% | viability [4] 81% | viability [5] 73.1% | inhibition [6] -0.545% | RAM network inhibition [7] 0.83%

CC1(C)NC(=O)N(CC(O)COc2ccc(N3C(=O)c4ccccc4C3=O)cc2)C1=O (configuration not stated)
inactive: growth inhibition [1] -3.45% | growth inhibition [2] -3.49% | viability increase [3] -1.32% | viability [4] 102% | viability [5] 96.5% | inhibition [6] 1.87% | RAM network inhibition [7] 0.17%

COc1ccc(C2C(C(=O)c3ccco3)=C(O)C(=O)N2CCc2ccccc2)cc1OC (configuration not stated)
inactive: growth inhibition [1] -12.1% | growth inhibition [2] 7.54% | viability increase [3] -1.95% | viability [4] 101% | viability [5] 92.5% | inhibition [6] 5.36% | RAM network inhibition [7] 4.36%
